Source: PMC4420653 (Biochemical pharmacology, 2015)
“And” between values parts separate entries of the source, which are not always exact repeats. Identical values can stand only once. “Also recorded” adds a separate entry of the source. Like-named read-outs stand apart in the source and are kept apart here. Values belong to the compound of their own block, whether it stands above or below them.

Assays:
[1] = tested on: atRA formation in mouse testis S10 fractions; test: Inhibition of atRA formation by WIN 18,446 in testis S10 fractions; assay type: biochemical
[2] = tested on: atRA formation in mouse liver S10 fractions; test: Inhibition of atRA formation by WIN 18,446 in liver S10 fractions; assay type: biochemical; conditions: read-out: IC50 for inhibition of atRA formation; pooled liver S10, 100 nM at-retinal, 2 mM NAD+
[3] = tested on: atRA formation in mouse liver S10 protein; test: Time dependent inhibition of atRA formation in liver S10 protein; assay type: biochemical; conditions: pooled liver S10 protein, 1 µM WIN 18,446 preincubation
[4] = tested on: atRA formation in mouse liver S10 protein; assay type: biochemical
[5] = WIN 18,446 pharmacokinetics in mice; assay type: in vivo, mouse
[6] = tested on: atRA formation in testes S10 fractions; test: atRA formation velocity in testes S10 fractions from WIN 18,446 treated mice; assay type: in vivo, mouse
[7] = tested on: ALDH1A1 and ALDH1A2 protein expression; test: ALDH1A1 and ALDH1A2 protein expression in liver and testis of treated mice; assay type: in vivo, mouse; conditions: 8 days of treatment
Method in brief: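 Test compound was given orally at 125 mg/kg every 24 h for 8 days (n=3), alongside a single-dose group (n=3) and vehicle controls dosed with 1% gum tragacanth (n=8). S10 fractions (microsomes plus cytosol) were made from each mouse's testes (17–45 mg) and liver (114–309 mg), protein was measured by BCA, and ALDH1A1 and ALDH1A2 were quantified by LC-MS/MS. Mean ± SD.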

[8] = tested on: liver atRA concentrations; test: Liver atRA concentrations after WIN 18,446 administration; assay type: in vivo, mouse
[9] = tested on: testis atRA concentrations; test: Testis atRA concentrations after WIN 18,446 administration; assay type: in vivo, mouse; conditions: for testis atRA concentration: single dose
[10] = tested on: serum atRA concentrations; test: Serum atRA concentrations after WIN 18,446 administration; assay type: in vivo, mouse
ALDH1A2 = biological target: T1, ALDH1A2 (Mus musculus, UniProt Q62148); conditions: mouse testes S10 fractions
T1 sequence (Q62148 1-518): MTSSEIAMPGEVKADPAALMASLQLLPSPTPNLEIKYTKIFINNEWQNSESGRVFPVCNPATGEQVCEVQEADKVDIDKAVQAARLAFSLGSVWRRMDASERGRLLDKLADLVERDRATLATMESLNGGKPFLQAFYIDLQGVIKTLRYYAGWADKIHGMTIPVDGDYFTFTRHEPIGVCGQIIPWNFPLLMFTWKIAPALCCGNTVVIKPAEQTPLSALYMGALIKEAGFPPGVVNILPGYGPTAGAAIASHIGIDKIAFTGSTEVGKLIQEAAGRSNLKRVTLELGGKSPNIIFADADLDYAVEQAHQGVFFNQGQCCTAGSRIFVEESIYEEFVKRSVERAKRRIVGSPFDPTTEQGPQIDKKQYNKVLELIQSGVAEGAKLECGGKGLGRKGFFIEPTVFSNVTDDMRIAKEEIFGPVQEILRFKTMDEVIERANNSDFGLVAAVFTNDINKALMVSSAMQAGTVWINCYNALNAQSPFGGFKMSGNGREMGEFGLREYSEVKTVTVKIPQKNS

[11] = 500 nM, ultracentrifugation
[12] = tested on: atRA formation in human testis; conditions: human testicular tissue; cited from earlier work
ALDH1A1 = conditions: read-out: Km of atRA formation; recombinant ALDH1A1; cited from earlier work
[13] = Tissue half-life of atRA from concentration-time curves after WIN 18,446; assay type: in vivo; conditions: C57BL/6-129, mouse, po, 125 mg/kg
AOX = conditions: cited from earlier work
[14] = tested on: atRA formation in the mouse liver; conditions: cited from earlier work
[15] = eight daily doses 125 mg/kg po, mice
[16] = 125 mg/kg once a day for 8 days

Structure (SMILES): O=C(NCCCCCCCCNC(=O)C(Cl)Cl)C(Cl)Cl [WIN 18,446]
IC50 ([1]; read-out: IC50 for inhibition of atRA formation, pooled testis S10, 100 nM at-retinal, 2 mM NAD+): 0.059 ± 0.001 µM
maximum inhibition of atRA formation ([1]; testis S10 fractions): > 95%
IC50 [2]: 0.092 ± 0.002 µM
time dependent inhibition of atRA formation [3]: not liver S10 protein; also recorded: not in the liver
inhibition of atRA formation ([4]; WIN 18,446 5000 nM alone, 1000 nM at-retinal, Figure 2D): 60 ± 2%
average concentration over the 24 hour dosing interval ([5]; day 8 of dosing 125 mg/kg po): 3.5 µM
AUC0–24 [5, 15]: 87.6 µM·h
Cmax [5, 15]: 8.5 µM
increase in Cmax versus single dose ([5]; eight daily doses vs single dose): 7 fold
AUC0-∞ ([5]; single dose 125 mg/kg po, mice): 2.5 µM·h
Cmax ([5]; single dose 125 mg/kg po, mice): 1.3 µM
average concentration over a 24 hour interval ([5]; single dose 125 mg/kg po, mice): 0.1 µM
time to reach Cmax ([5]; single dose 125 mg/kg po, mice): ≤ 30 min
two compartment model parameter A ([5]; single dose, fit of equation 4): -6.6 µM
two compartment model parameter B ([5]; single dose, fit of equation 4): 6.2 µM
two compartment model parameter C ([5]; single dose, fit of equation 4): 0.4 µM
two compartment model parameter α ([5]; single dose, fit of equation 4): 1.3e+06 h⁻¹
two compartment model parameter β ([5]; single dose, fit of equation 4): 3.7 h⁻¹
two compartment model parameter γ ([5]; single dose, fit of equation 4): 0.2 hr-^1
decrease in atRA formation in testes S10 ([6]; at the time of the 8th dose (24 hours after 7th dose)): 79 ± 5%
decrease in atRA formation in testes S10 ([6]; testes collected 24 hours after single dose 125 mg/kg, 125 mg/kg): 55 ± 2% and 55%
change in ALDH1A1 or ALDH1A2 expression in liver or testis [7]: not significantly altered; also recorded: not significantly changed
average liver atRA concentration [8, 16]: 5.4 ± 1.9 pmol/g
reduction in average liver atRA concentration versus vehicle [8, 16]: 32% and 32 ± 3%
decrease in liver atRA ([8]; abstract, dosing not specified): 50%
time of first significant reduction of liver atRA ([8]; after the first dose, p < 0.01): 0.5 h
decrease in hepatic atRA concentration ([8]; single dose): 42%
time of return of liver atRA to baseline ([8]; single dose): 12 h
liver atRA concentration ([8]; single dose, by 4 hours after dosing): 58 % of control
hepatic atRA concentration on return ([8]; single dose, within 24 hours): 100%
average testicular atRA concentration over the 24 hours dosing interval [9, 16]: 1.5 ± 0.3 pmol/g
testicular atRA concentration, average for the dosing interval [9, 16]: 33 % of control and 33 ± 5 % of control
decrease in testicular atRA ([9]; abstract, dosing not specified): over 90%
time of first significant reduction of testis atRA ([9]; after the first dose, p < 0.01): 0.5 h
observed decrease in testis atRA concentrations ([9]; following WIN 18,446 dosing (compared with single dose prediction)): 67%
testis atRA concentration ([9]; 24 hours after dosing): 23 % of control
testis atRA concentration ([9]; by 4 hours): < 10 % of control
testicular atRA concentration ([9]; time 0 hr before the 8th dose): 60 % of control
average serum atRA concentration [10, 16]: 1.3 ± 0.7 pmol/g
time of first significant decrease of serum atRA ([10]; after the first dose, p < 0.05): 2 h
time of return of serum atRA to baseline ([10]; single dose): 24 h
serum atRA concentration ([10]; single dose, by 4 hours): < 20 % of control
KI (time dependent inhibition) (ALDH1A2): 0.42 ± 0.19 µM
fu in mouse serum [11]: > 0.99
inhibition of atRA formation in human testis [12]: more than 95%

Structure (SMILES): CC1=C(/C=C/C(C)=C/C=C/C(C)=C/C=O)C(C)(C)CCC1 [at-retinal, all-trans retinal]
Km (ALDH1A1): 0.285 µM

half-life ([13]; liver): < 30 min
half-life ([13]; serum): 30 ± 6 min
half-life ([13]; testis): 78 ± 6 min
Structure (SMILES): CC1=C(/C=C/C(C)=C/C=C/C(C)=C/C(=O)O)C(C)(C)CCC1 [atRA, all-trans retinoic acid]

Structure (SMILES): NNc1nncc2ccccc12 [hydralazine]
inhibition of atRA formation ([4]; hydralazine 1 mM, 45 min preincubation, liver S10, 1000 nM at-retinal): approximately 50%
KI (AOX): 83 ± 27 µM
kinact (AOX): 3.8 ± 0.4 hr-^1

Structure (SMILES): Cc1ncc(CO)c(C=O)c1O [pyridoxal]
inhibition of atRA formation [14]: approximately 5%
